Experiments:
Assay type in all cases: toxicity, cell-based
[1] = system: HEK-293T; experiment: Incucyte cell viability with HEK293T; details: human, 10 µM, compound concentration 10 uM; further: filed as whole numbers so only -1 and 0 and 1 occur
[2] = system: HEK-293T; experiment: Multiplex assay against HEK293T; details: human;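 on Population Tubulin-Different-Phenotype (%): share of the cells with healthy nuclei that show this phenotype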
Procedure, shortened: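 Hoechst33342, BioTracker Green Microtubule Cytoskeleton Dye, MitoTracker Red and Annexin V Alexa Fluor 680 were added to live cells at seeding, and imaging on a CQ1 microscope at 37°C and 5% CO2 followed compound addition. Gating by CellPathfinder machine learning separated cells into Hoechst high-intensity objects or normal cells, then normal cells into healthy, pyknosed or fragmented nuclei, then pyknosed cells into mitotic or apoptotic. Per cents of healthy-nucleus cells are reported for the tubulin, mitochondrial-mass and membrane-permeability phenotypes.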

[3] = system: Fibroblast; experiment: Incucyte cell viability with human fibroblast; details: 10 µM, compound concentration 10 uM; further: filed as whole numbers so only -1 and 0 and 1 occur
[4] = 6 h, replicate number 1, timepoint 6 hours
[5] = 12 h, replicate number 1, timepoint 12 hours
[6] = 18 h, replicate number 1, timepoint 18 hours
[7] = 24 h, replicate number 1, timepoint 24 hours
[8] = 12 h, 1 µM, compound concentration 1 uM, replicate 1
[9] = 12 h, 1 µM, compound concentration 1 uM, replicate 2
[10] = 12 h, 10 µM, compound concentration 10 uM, replicate 1
[11] = 12 h, 10 µM, compound concentration 10 uM, replicate 2
[12] = 24 h, 1 µM, compound concentration 1 uM, replicate 1
[13] = 24 h, 1 µM, compound concentration 1 uM, replicate 2
[14] = 24 h, 10 µM, compound concentration 10 uM, replicate 1
[15] = 24 h, 10 µM, compound concentration 10 uM, replicate 2
[16] = 48 h, 1 µM, compound concentration 1 uM, replicate 1
[17] = 48 h, 1 µM, compound concentration 1 uM, replicate 2
[18] = 48 h, 10 µM, compound concentration 10 uM, replicate 1
[19] = 48 h, 10 µM, compound concentration 10 uM, replicate 2

SMILES: CCCc1cc(C)[nH]c(=O)c1CNC(=O)c1cc(-c2ccc(N3CCN(C(C)C)CC3)nc2)cc2c1cnn2C(C)C
- Growth Rate [1, 4]: 0
- Growth Rate [1, 5]: 0
- Growth Rate [1, 6]: 0
- Growth Rate [1, 7]: 0
- Population Apoptotic (%) [2, 8]: 63%
- Population Fragmented Nuclei (%) [2, 8]: 13%
- Population Healthy Nuclei (%) [2, 8]: 25%
- Population Hoechst High Intensity Objects (%) [2, 8]: 13%
- Population Membrane Permeable-Phenotype (%) [2, 8]: 9%
- Population Mitochondria Different-Phenotype (%) [2, 8]: 97%
- Population Mitotic Cells (%) [2, 8]: 36%
- Population Normal (%) [2, 8]: 86%
- Population Pyknosed Nuclei (%) [2, 8]: 60%
- Population Tubulin-Different-Phenotype (%) [2, 8]: 86%
- Total Cell Count [2, 8]: 193
- Population Apoptotic (%) [2, 9]: 51%
- Population Fragmented Nuclei (%) [2, 9]: 4%
- Population Healthy Nuclei (%) [2, 9]: 27%
- Population Hoechst High Intensity Objects (%) [2, 9]: 3%
- Population Membrane Permeable-Phenotype (%) [2, 9]: 3%
- Population Mitochondria Different-Phenotype (%) [2, 9]: 87%
- Population Mitotic Cells (%) [2, 9]: 48%
- Population Normal (%) [2, 9]: 96%
- Population Pyknosed Nuclei (%) [2, 9]: 67%
- Population Tubulin-Different-Phenotype (%) [2, 9]: 94%
- Total Cell Count [2, 9]: 200
- Population Apoptotic (%) [2, 10]: 94%
- Population Fragmented Nuclei (%) [2, 10]: 9%
- Population Healthy Nuclei (%) [2, 10]: 20%
- Population Hoechst High Intensity Objects (%) [2, 10]: 20%
- Population Membrane Permeable-Phenotype (%) [2, 10]: 2%
- Population Mitochondria Different-Phenotype (%) [2, 10]: 97%
- Population Mitotic Cells (%) [2, 10]: 5%
- Population Normal (%) [2, 10]: 79%
- Population Pyknosed Nuclei (%) [2, 10]: 69%
- Population Tubulin-Different-Phenotype (%) [2, 10]: 89%
- Total Cell Count [2, 10]: 231
- Population Apoptotic (%) [2, 11]: 96%
- Population Fragmented Nuclei (%) [2, 11]: 5%
- Population Healthy Nuclei (%) [2, 11]: 12%
- Population Hoechst High Intensity Objects (%) [2, 11]: 8%
- Population Membrane Permeable-Phenotype (%) [2, 11]: 11%
- Population Mitochondria Different-Phenotype (%) [2, 11]: 94%
- Population Mitotic Cells (%) [2, 11]: 3%
- Population Normal (%) [2, 11]: 91%
- Population Pyknosed Nuclei (%) [2, 11]: 82%
- Population Tubulin-Different-Phenotype (%) [2, 11]: 100%
- Total Cell Count [2, 11]: 151
- Population Apoptotic (%) [2, 12]: 79%
- Population Fragmented Nuclei (%) [2, 12]: 11%
- Population Healthy Nuclei (%) [2, 12]: 26%
- Population Hoechst High Intensity Objects (%) [2, 12]: 17%
- Population Membrane Permeable-Phenotype (%) [2, 12]: 4%
- Population Mitochondria Different-Phenotype (%) [2, 12]: 97%
- Population Mitotic Cells (%) [2, 12]: 20%
- Population Normal (%) [2, 12]: 82%
- Population Pyknosed Nuclei (%) [2, 12]: 62%
- Population Tubulin-Different-Phenotype (%) [2, 12]: 97%
- Total Cell Count [2, 12]: 190
- Population Apoptotic (%) [2, 13]: 57%
- Population Fragmented Nuclei (%) [2, 13]: 2%
- Population Healthy Nuclei (%) [2, 13]: 52%
- Population Hoechst High Intensity Objects (%) [2, 13]: 3%
- Population Membrane Permeable-Phenotype (%) [2, 13]: 6%
- Population Mitochondria Different-Phenotype (%) [2, 13]: 94%
- Population Mitotic Cells (%) [2, 13]: 42%
- Population Normal (%) [2, 13]: 96%
- Population Pyknosed Nuclei (%) [2, 13]: 45%
- Population Tubulin-Different-Phenotype (%) [2, 13]: 94%
- Total Cell Count [2, 13]: 239
- Population Apoptotic (%) [2, 14]: 91%
- Population Fragmented Nuclei (%) [2, 14]: 15%
- Population Healthy Nuclei (%) [2, 14]: 16%
- Population Hoechst High Intensity Objects (%) [2, 14]: 19%
- Population Mitochondria Different-Phenotype (%) [2, 14]: 96%
- Population Mitotic Cells (%) [2, 14]: 8%
- Population Normal (%) [2, 14]: 80%
- Population Pyknosed Nuclei (%) [2, 14]: 68%
- Population Tubulin-Different-Phenotype (%) [2, 14]: 77%
- Total Cell Count [2, 14]: 236
- Population Apoptotic (%) [2, 15]: 98%
- Population Fragmented Nuclei (%) [2, 15]: 4%
- Population Healthy Nuclei (%) [2, 15]: 20%
- Population Hoechst High Intensity Objects (%) [2, 15]: 14%
- Population Membrane Permeable-Phenotype (%) [2, 15]: 3%
- Population Mitochondria Different-Phenotype (%) [2, 15]: 100%
- Population Mitotic Cells (%) [2, 15]: 1%
- Population Normal (%) [2, 15]: 85%
- Population Pyknosed Nuclei (%) [2, 15]: 74%
- Population Tubulin-Different-Phenotype (%) [2, 15]: 81%
- Total Cell Count [2, 15]: 151
- Population Apoptotic (%) [2, 16]: 75%
- Population Fragmented Nuclei (%) [2, 16]: 19%
- Population Healthy Nuclei (%) [2, 16]: 46%
- Population Hoechst High Intensity Objects (%) [2, 16]: 9%
- Population Membrane Permeable-Phenotype (%) [2, 16]: 0%
- Population Mitochondria Different-Phenotype (%) [2, 16]: 96%
- Population Mitotic Cells (%) [2, 16]: 24%
- Population Normal (%) [2, 16]: 90%
- Population Pyknosed Nuclei (%) [2, 16]: 33%
- Population Tubulin-Different-Phenotype (%) [2, 16]: 86%
- Total Cell Count [2, 16]: 241
- Population Apoptotic (%) [2, 17]: 69%
- Population Fragmented Nuclei (%) [2, 17]: 6%
- Population Healthy Nuclei (%) [2, 17]: 68%
- Population Hoechst High Intensity Objects (%) [2, 17]: 2%
- Population Membrane Permeable-Phenotype (%) [2, 17]: 1%
- Population Mitochondria Different-Phenotype (%) [2, 17]: 77%
- Population Mitotic Cells (%) [2, 17]: 30%
- Population Normal (%) [2, 17]: 97%
- Population Pyknosed Nuclei (%) [2, 17]: 25%
- Population Tubulin-Different-Phenotype (%) [2, 17]: 91%
- Total Cell Count [2, 17]: 327
- Population Apoptotic (%) [2, 18]: 95%
- Population Fragmented Nuclei (%) [2, 18]: 20%
- Population Healthy Nuclei (%) [2, 18]: 10%
- Population Hoechst High Intensity Objects (%) [2, 18]: 28%
- Population Membrane Permeable-Phenotype (%) [2, 18]: 5%
- Population Mitochondria Different-Phenotype (%) [2, 18]: 94%
- Population Mitotic Cells (%) [2, 18]: 4%
- Population Normal (%) [2, 18]: 71%
- Population Pyknosed Nuclei (%) [2, 18]: 68%
- Population Tubulin-Different-Phenotype (%) [2, 18]: 61%
- Total Cell Count [2, 18]: 241
- Population Apoptotic (%) [2, 19]: 98%
- Population Fragmented Nuclei (%) [2, 19]: 5%
- Population Healthy Nuclei (%) [2, 19]: 31%
- Population Hoechst High Intensity Objects (%) [2, 19]: 27%
- Population Membrane Permeable-Phenotype (%) [2, 19]: 2%
- Population Mitochondria Different-Phenotype (%) [2, 19]: 100%
- Population Mitotic Cells (%) [2, 19]: 1%
- Population Normal (%) [2, 19]: 72%
- Population Pyknosed Nuclei (%) [2, 19]: 62%
- Population Tubulin-Different-Phenotype (%) [2, 19]: 55%
- Total Cell Count [2, 19]: 148
- Growth Rate ([3]; 0 h, replicate number 2, timepoint 0 hours): 0
- Growth Rate [3, 4]: 0
- Growth Rate [3, 5]: 0
- Growth Rate ([3]; 12 h, replicate number 2, timepoint 12 hours): 1
- Growth Rate [3, 6]: 0
- Growth Rate [3, 7]: 0

Reference: ChEMBL document CHEMBL4689842, “EUbOPEN Chemogenomics Library wave 1” (2021)
